Experimental data reported in ChEMBL document CHEMBL4842360, “Discovery of a Bicyclic Peptidyl Pan-Ras Inhibitor” (J Med Chem, 2021).

Experiments:
[1] = system: NCI-H358; experiment: Antiproliferative activity against human NCI-H358 cells incubated for 96 hrs by MTT assay; type: functional, cell-based; details: Homo sapiens, NCI-H358, 96 h; read-out: EC50
Outline: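 H358 cells at 5,000/well, grown overnight, treated with serially diluted peptide (0–40 μM) in 10% FBS medium for 96 h at 37 °C. MTT added for 4 h, formazan solubilized overnight in SDS-HCl, absorbance read at 570 nm.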

[2] = system: NCI-H358; experiment: Antiproliferative activity against human NCI-H358 cells incubated for 96 hrs by Celltiter-Glo assay; type: functional, cell-based; details: Homo sapiens, NCI-H358, 96 h; read-out: EC50
[3] = Drug localization in cytosol of human HeLa cells assessed as mean fluorescence intensity at 5 uM incubated for 2 hrs by flow cytometry relative to relative to extracellular concentration; type: ADME, subcellular
[4] = molecular target: GTPase KRas (Homo sapiens, UniProt P01116, G12V); experiment: biochemical
Chain of GTPase KRas (P01116 whole entry G12V): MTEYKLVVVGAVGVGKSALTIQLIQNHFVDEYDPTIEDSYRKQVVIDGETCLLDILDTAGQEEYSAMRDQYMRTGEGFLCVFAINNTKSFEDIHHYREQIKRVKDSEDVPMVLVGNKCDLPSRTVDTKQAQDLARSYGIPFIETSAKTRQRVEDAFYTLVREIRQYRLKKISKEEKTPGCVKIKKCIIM

EC50 [1]: 29 µM
EC50 [2]: 22 µM
Drug uptake [3]: Active
Kd [4]: 0.14 µM
Structure (SMILES): C[C@@H]1NC(=O)[C@@H](Cc2ccccc2)NC(=O)[C@@H]2CCCCNC(=O)c3cc(cc(c3)C(=O)N[C@H](Cc3ccc4ccccc4c3)C(=O)N[C@@H](CO)C(=O)N[C@@H](CCC(N)=O)C(=O)N[C@H](Cc3ccc4ccccc4c3)C(=O)N[C@@H](c3ccccc3)C(=O)N2)C(=O)NC[C@@H](C(=O)NCCC(=O)NCCC(=O)NC(CCCCN)C(N)=O)NC(=O)[C@H](CCCNC(=N)N)NC(=O)[C@@H](CCCNC(=N)N)NC1=O (some centres undefined)
